Experimental data: ChEMBL document CHEMBL1128562, “1-Phenyl-3-amino-1,2,3,4-tetrahydronaphthalenes and related derivatives as ligands for the neuromodulatory sigma 3 receptor: further structure-activity relationships” (J Med Chem, 1995)

Key:
[1] = target: D(1A) dopamine receptor (Rattus norvegicus) (UniProt P18901); assay: Binding affinity against Dopamine receptor D1 by using [3H]SCH-23390 as radioligand
How it was run: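 Rat corpus striatum homogenate (30 μg protein) in 10 mM Tris with 150 mM NaCl, pH 7.4. Incubated 30 min at 30 °C with 0.3 nM [3H]SCH-23390; 300 nM cis-(Z)-flupenthixol defined nonspecific binding. Test ligand at 6–8 concentrations (0.01–10 000 nM) in triplicate, then filtration and scintillation counting. IC50 from sigmoidal fit converted to K0.5 = IC50/(1 + L/KD); assay repeated twice, ± SEM.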

[2] = target: D(2) dopamine receptor (Rattus norvegicus) (UniProt P61169); assay: Binding affinity against Dopamine receptor D2 by using [3H]- radioligand
D(2) dopamine receptor (Rattus norvegicus), sequence (P61169 whole entry): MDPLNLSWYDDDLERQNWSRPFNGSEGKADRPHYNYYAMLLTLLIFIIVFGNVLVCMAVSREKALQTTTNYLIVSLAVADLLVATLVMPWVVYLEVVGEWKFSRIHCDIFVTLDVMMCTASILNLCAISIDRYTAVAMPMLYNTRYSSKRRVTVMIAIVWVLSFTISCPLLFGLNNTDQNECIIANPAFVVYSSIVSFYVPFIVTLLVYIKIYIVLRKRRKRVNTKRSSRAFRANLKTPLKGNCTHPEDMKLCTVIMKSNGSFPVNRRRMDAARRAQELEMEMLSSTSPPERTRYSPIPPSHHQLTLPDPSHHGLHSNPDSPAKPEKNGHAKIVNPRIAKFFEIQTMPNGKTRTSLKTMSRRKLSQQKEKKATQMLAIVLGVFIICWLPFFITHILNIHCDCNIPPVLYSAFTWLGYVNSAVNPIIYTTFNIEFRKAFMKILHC
How it was run: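 D2 competition assay on rat corpus striatum homogenate (30 μg protein) in 10 mM Tris/150 mM NaCl, pH 7.4, at 30 °C for 90 min. Radioligand was 0.065 nM [3H]emonapride (YM-09151); 250 nM (+)-butaclamol defined nonspecific binding. Six to eight test concentrations spanning 0.01–10 000 nM, in triplicate. Sigmoidal-fit IC50 converted to K0.5 via IC50/(1 + L/KD); repeated twice, ± SEM.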

[3] = target: D(3) dopamine receptor (Homo sapiens) (UniProt P35462); assay: Binding affinity against Dopamine receptor D3 by using [3H]- radioligand
D(3) dopamine receptor (Homo sapiens), sequence (P35462 whole entry, looked up): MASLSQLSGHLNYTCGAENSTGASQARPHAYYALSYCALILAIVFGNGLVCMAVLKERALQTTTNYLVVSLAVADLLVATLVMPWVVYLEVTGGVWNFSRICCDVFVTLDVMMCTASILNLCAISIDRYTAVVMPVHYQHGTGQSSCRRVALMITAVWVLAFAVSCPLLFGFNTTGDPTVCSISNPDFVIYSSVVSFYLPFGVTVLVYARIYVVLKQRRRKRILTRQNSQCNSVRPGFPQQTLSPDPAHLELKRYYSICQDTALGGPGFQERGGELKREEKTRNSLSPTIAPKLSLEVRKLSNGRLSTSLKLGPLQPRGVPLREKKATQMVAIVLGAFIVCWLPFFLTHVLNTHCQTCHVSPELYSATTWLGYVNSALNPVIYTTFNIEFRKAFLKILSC

[4] = Binding affinity against Sigma receptor type 3 by using [3H]-(-)-H2-PAT as radioligand; conditions: Rattus norvegicus
[5] = target: D(1A) dopamine receptor (Rattus norvegicus) (UniProt P18901)
[6] = target: D(2) dopamine receptor (Rattus norvegicus) (UniProt P61169)
[7] = target: Sigma non-opioid intracellular receptor 1 (Rattus norvegicus) (UniProt Q9R0C9)
Sigma non-opioid intracellular receptor 1 (Rattus norvegicus), sequence (Q9R0C9 whole entry): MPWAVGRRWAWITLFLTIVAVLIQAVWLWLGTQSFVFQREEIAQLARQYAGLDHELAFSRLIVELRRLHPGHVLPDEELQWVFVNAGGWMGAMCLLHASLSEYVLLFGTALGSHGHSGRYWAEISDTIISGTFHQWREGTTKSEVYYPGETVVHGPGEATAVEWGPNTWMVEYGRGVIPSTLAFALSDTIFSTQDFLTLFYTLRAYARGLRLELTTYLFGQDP

D(1A) dopamine receptor (Rattus norvegicus), sequence (P18901 whole entry): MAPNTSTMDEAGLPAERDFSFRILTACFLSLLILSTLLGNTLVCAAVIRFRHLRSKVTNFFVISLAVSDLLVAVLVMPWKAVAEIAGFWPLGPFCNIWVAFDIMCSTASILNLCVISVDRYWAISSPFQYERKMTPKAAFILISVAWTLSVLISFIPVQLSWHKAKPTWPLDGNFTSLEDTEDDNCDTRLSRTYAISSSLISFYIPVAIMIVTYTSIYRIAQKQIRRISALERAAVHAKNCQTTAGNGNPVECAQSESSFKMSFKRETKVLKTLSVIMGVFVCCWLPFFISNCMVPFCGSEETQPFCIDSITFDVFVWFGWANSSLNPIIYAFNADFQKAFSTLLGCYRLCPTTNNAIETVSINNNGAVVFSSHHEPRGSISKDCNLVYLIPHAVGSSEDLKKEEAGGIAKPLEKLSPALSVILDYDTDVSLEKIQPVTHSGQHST

SMILES	Ki 0.5 [1]	Ki 0.5 [2]	Ki 0.5 [3]	Ki 0.5 [4]	Ki 0.5 [5]	Ki 0.5 [6]	Ki 0.5 [7]
CN(C)[C@@H]1CCc2ccccc2[C@@H](c2ccccc2)C1	> 5 µM	5 µM	1 µM	0.0218 µM			
CN(C)[C@@H]1CCc2ccccc2[C@H]1c1ccccc1	> 5 µM	> 5 µM	> 1 µM	0.98 µM			
CN(C)[C@H]1CCc2ccccc2[C@H](c2ccccc2)C1	> 5 µM	> 5 µM	> 1 µM	0.12 µM			
CN(C)[C@@H]1Cc2cc(Cl)c(O)cc2[C@@H](c2ccccc2)C1			0.3 µM	0.0003 µM	0.42 µM	0.26 µM	2 µM
C[N+](C)(C)[C@@H]1Cc2ccccc2[C@@H](c2ccccc2)C1	> 5 µM	> 2.5 µM	> 1 µM	0.035 µM			
c1ccc(CCCCN[C@@H]2Cc3ccccc3[C@@H](c3ccccc3)C2)cc1	1.53 µM	1.6 µM		1.05 µM			
CN(C)[C@H]1Cc2ccccc2[C@@](C)(c2ccccc2)C1	> 2.5 µM	> 5 µM	1 µM	0.0025 µM			
CN(CCCc1ccccc1)[C@@H]1Cc2ccccc2[C@@H](c2ccccc2)C1	0.38 µM	0.54 µM		0.3 µM			
CN(CCc1ccccc1)[C@@H]1Cc2ccccc2[C@@H](c2ccccc2)C1	0.054 µM	0.37 µM		0.15 µM			
CN(C)[C@@H]1Cc2ccccc2[C@@H](c2ccccc2)C1 (stereo in doubt; 2)	2.5 µM	5 µM	1 µM	0.0011 µM			
CN(C)[C@@H]1Cc2ccccc2[C@@](C)(c2ccccc2)C1	> 5 µM	> 5 µM	> 1 µM	0.0182 µM			
CN(C)[C@@H]1CCc2ccccc2[C@@H]1c1ccccc1	> 5 µM	> 5 µM	> 1 µM	1.3 µM			
c1ccc(CCCN[C@@H]2Cc3ccccc3[C@@H](c3ccccc3)C2)cc1	> 5 µM	5 µM		2.53 µM			
CN(C)[C@@H]1Cc2ccccc2[C@@H](c2ccccc2)C1 (stereo in doubt; (-)-2)	> 5 µM	> 5 µM	> 1 µM	0.0005 µM			
CN(C)[C@@H]1Cc2ccccc2[C@H](c2ccccc2)C1				0.074 µM			
CN[C@@H]1Cc2ccccc2[C@@H](c2ccccc2)C1	> 5 µM	> 5 µM	> 1 µM	0.12 µM			
CN(CCCCc1ccccc1)[C@@H]1Cc2ccccc2[C@@H](c2ccccc2)C1	0.44 µM	0.24 µM		0.28 µM			
CN(C)[C@@H]1Cc2ccccc2[C@@H](c2ccccc2)C1 (stereo in doubt; (+)-2)	> 5 µM	> 5 µM	1 µM	0.0135 µM			
